Experimental data published in ChEMBL document CHEMBL4765278, “Synthesis of antiplatelet ortho-carbonyl hydroquinones with differential action on platelet aggregation stimulated by collagen or TRAP-6” (Eur J Med Chem, 2020).
The source made the active and inactive calls. No cut-off for these calls is given here.

Experiments:
[1] = (§1) Inhibition of collagen-induced platelet aggregation in human platelet preincubated for 5 mins followed by collagen-stimulation and measured after 6 mins by lumi-aggregometric method; assay type: functional, tissue-based
Outline: (§2)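 Light transmission aggregometry of washed human platelets (3x10^8/mL) preincubated 5 min with 2 mM CaCl2 plus compound (0.2 to 200 μM; DMSO 0.2% vehicle). Aggregation induced by TRAP-6 (5 μM) or collagen (1 μg/mL) and followed 6 min. IC50 from dose-response curves, mean ± SEM of three experiments. S.I. = IC50 TRAP-6/IC50 collagen.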

[2] = (§3) Inhibition of TRAP6-induced platelet aggregation in human platelet preincubated for 5 mins followed by TRAP6-stimulation and measured after 6 mins by lumi-aggregometric method; assay type: functional, tissue-based; outline: as §2
[3] = Selectivity index, ratio of IC50 for inhibition of TRAP6-induced platelet aggregation in human platelet to IC50 for inhibition of collagen-induced platelet aggregation in human platelet; assay type: functional; outline: as §2
Platelet [4] = experiment: Cytotoxicity against human Platelet assessed as increase in LDH leakage at 200 uM after 10 mins by LDH assay; assay type: cell-based
Outline: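 Washed platelets (3x10^8/mL) incubated 10 min at 37°C with compound (200 μM), then centrifuged 800 x g for 8 min. Supernatant LDH kit read at 490 nm; 10% Triton X-100 served as positive control.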

Platelet [5] = experiment: Antiplatelet activity in human Platelet assessed as inhibition of TRAP6-induced GP2a/3b activation at 2 to 20 uM by flow cytometric analysis; assay type: functional, cell-based; conditions: dose 2-20 µM
Platelet [6] = experiment: Antiplatelet activity in human Platelet assessed as inhibition of TRAP6-induced ATP secretion at 2 to 20 uM by Cell Titer-Glo luminescent cell viability assay; assay type: functional, cell-based; conditions: dose 2-20 µM
Platelet [7] = experiment: Antiplatelet activity in human Platelet assessed as intracellular calcium level at 2 to 20 uM preincubated for 5 mins and measured for 15 sec by Fluo-3-AM staining based assay; assay type: functional, cell-based; conditions: dose 2-20 µM
Outline: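 Washed platelets (5x10^7/mL) loaded with Fluo-3-AM (0.4 μM) for 30 min at RT, then given vehicle (DMSO 0.2%) or compound for 5 min. Baseline recorded 15 s, then FCCP (1 μM) added and read 60 s more by flow cytometry. Expressed relative to control.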

Platelet [8] = experiment: as §1; assay type: functional, tissue-based; conditions: time 11.0 min; outline: as §2
Platelet [9] = experiment: Antiplatelet activity in human Platelet assessed as mitochondrial membrane potential loss at 20 uM by TMRM staining based flow cytometric analysis; assay type: functional, cell-based
Outline: (§4)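 Washed platelets loaded with TMRM (100 nM), then incubated with DMSO 0.2%, compound or FCCP (1 μM) at 37°C for 20 min; ΔΨm by flow cytometry.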

Platelet [10] = experiment: Effect on platelet activation in human collagen/TRAP6-inducrd human Platelet assessed as positive subpopulation cells at 2 to 20 uM by annexin V-FITC staining based flow cytometric analysis; assay type: functional, tissue-based; conditions: dose 2-20 µM
Outline: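 Washed platelets (3x10^8/mL) preincubated 5 min with 2 mM CaCl2 plus compound and stimulated with collagen + TRAP-6. Diluted in annexin V binding buffer and stained with annexin V-FITC and anti-CD61-PE for 25 min in the dark; flow cytometry.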

[11] = Inhibition of TRAP6-induced platelet aggregation in human platelet preincubated for 5 mins followed by 10 uM TRAP6-stimulation and measured after 6 mins by lumi-aggregometric method relative to control; assay type: functional; conditions: time 11 min
Outline: (§5)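 Washed platelets (3x10^8/mL) preincubated 5 min with 2 mM CaCl2 plus compound, then challenged at maximal agonist level, 10 μM TRAP-6 or 2 collagen as printed. Transmission followed 6 min and compared with DMSO 0.2% control; n=3.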

Platelet [12] = experiment: Antiplatelet activity in human Platelet assessed as intracellular NADH level at 2 to 20 uM by fluorescence assay; assay type: functional, cell-based; conditions: dose 2-20 µM
Outline: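 NAD(P)H autofluorescence in resting washed platelets, excitation 340 nm and emission 428 nm. Mean ± SEM of n=3.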

Platelet [13] = experiment: Antiplatelet activity in human Platelet assessed as decrease in intracellular ATP level at 20 uM by Cell Titer-Glo luminescent cell viability assay; assay type: functional, cell-based
Outline: (§6)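 Intraplatelet ATP in resting washed human platelets measured by CellTiter-Glo luminescence following the kit instructions. Mean ± SEM of n=3 experiments.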

Platelet [14] = experiment: Antiplatelet activity in human Platelet assessed as inhibition of TRAP6-induced p-selectin protein expression at 2 to 20 uM by flow cytometric analysis; assay type: functional, cell-based; conditions: dose 2-20 µM
[15] = Inhibition of collagen-induced platelet aggregation in human platelet preincubated for 5 mins followed by 2 ug/ml collagen-stimulation and measured after 6 mins by lumi-aggregometric method relative to control; assay type: functional; conditions: time 11 min; outline: as §5
Platelet [16] = experiment: as §3; assay type: functional, tissue-based; conditions: time 11.0 min; outline: as §2
Platelet [17] = experiment: Antiplatelet activity in human Platelet assessed as inhibition of TRAP6-induced CD63 expression at 2 to 20 uM by flow cytometric analysis; assay type: functional, cell-based; conditions: dose 2-20 µM
Platelet [18] = experiment: Antiplatelet activity in human Platelet assessed as increase in ROS production at 20 uM by DHE staining based flow cytometric analysis; assay type: functional, cell-based
Outline: (§7)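 Washed human platelets (5x10^7/mL) exposed to compounds with 10 μM dihydroethidium for 20 min at 37°C; ROS read by flow cytometry. Mean ± SEM of three experiments.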

Platelet [19] = experiment: Antiplatelet activity in human Platelet assessed as inhibition of collagen-induced ATP secretion at 2 to 20 uM by Cell Titer-Glo luminescent cell viability assay; assay type: functional, cell-based; conditions: dose 2-20 µM
Platelet [20] = experiment: Antiplatelet activity in human Platelet assessed as ROS production at 2 to 20 uM by DHE staining based flow cytometric analysis; assay type: functional, cell-based; conditions: dose 2-20 µM; outline: as §7
Platelet [21] = experiment: Antiplatelet activity in human Platelet assessed as intracellular ATP level at 2 to 20 uM by Cell Titer-Glo luminescent cell viability assay; assay type: functional, cell-based; conditions: dose 2-20 µM; outline: as §6
Platelet [22] = experiment: Antiplatelet activity in human Platelet assessed as inhibition of collagen-induced GP2a/3b activation at 2 to 20 uM by flow cytometric analysis; assay type: functional, cell-based; conditions: dose 2-20 µM
Platelet [23] = experiment: Antiplatelet activity in human Platelet assessed as inhibition of collagen-induced p-selectin protein expression at 2 to 20 uM by flow cytometric analysis; assay type: functional, cell-based; conditions: dose 2-20 µM
Platelet [24] = experiment: Antiplatelet activity in human Platelet assessed as mitochondrial membrane potential loss at 2 to 20 uM by TMRM staining based flow cytometric analysis; assay type: functional, cell-based; conditions: dose 2-20 µM; outline: as §4

IC50 [1] [µM]	IC50 [2] [µM]	SMILES	Ratio IC50 [3]	Activity (Platelet [4])	further results
14.3	> 100	CC1(C)C=CC(=O)c2c(O)ccc(O)c21	7	Non-Toxic	
17.1	11.9	CCC1(CC)C=CC(=O)c2c(O)c3c(c(O)c21)CC=CC3	0.69	Non-Toxic	inhibition (Platelet [5]): Active; inhibition (Platelet [6]): Active; Activity (Platelet [7]): inactive; inhibition (Platelet [8]): Dose-dependent effect; Activity (Platelet [9]): Active; Activity (Platelet [10]): inactive; inhibition (INH) [11]: 100%; Activity (Platelet [12]): inactive; Activity (Platelet [13]): Active; inhibition (Platelet [14]): Active; inhibition (INH) [15]: 100%; inhibition (Platelet [16]): Dose-dependent effect; inhibition (Platelet [17]): Active; Activity (Platelet [18]): Active
1.77	> 100	O=C1C=CC2(CCCC2)c2c(O)ccc(O)c21	56.5	Non-Toxic	Activity (Platelet [7]): inactive; inhibition (Platelet [8]): Dose-dependent effect; inhibition (Platelet [19]): Active; Activity (Platelet [20]): inactive; Activity (Platelet [10]): inactive; inhibition (INH) [11]: 100%; Activity (Platelet [21]): inactive; Activity (Platelet [12]): inactive; inhibition (Platelet [22]): Active; inhibition (INH) [15]: 100%; inhibition (Platelet [16]): Dose-dependent effect; inhibition (Platelet [23]): Active; Activity (Platelet [24]): inactive
12	> 100	Cc1c(C)c(O)c2c(c1O)C(=O)C=CC2(C)C	8.35	Non-Toxic	
35.3	31.9	CCC1(CC)C=CC(=O)c2c(O)ccc(O)c21	0.9	Non-Toxic	
11.5	15.8	CC1C=CC(CO)c2c(O)c3c(c(O)c21)C(C)(C)C=CC3=O (stereo not given)	1.37	Non-Toxic	
> 100	> 100	CC1C=CC(COC(=O)C2CCCCC2)c2c(O)c3c(c(O)c21)C(=O)C=CC3(C)C (stereo not given)		Non-Toxic	
		CCCCCC1=CC(C)(C)c2c(O)ccc(O)c2C1=O		Toxic	
2	4	CCCSc1nc(N[C@@H]2C[C@H]2c2ccc(F)c(F)c2)c2nnn([C@@H]3C[C@H](OCCO)[C@@H](O)[C@H]3O)c2n1 [TICAGRELOR]	2		
> 100	> 100	CC1C=CC(COC(=O)C2CCCCC2)c2c(O)c3c(c(O)c21)C(C)(C)C=CC3=O (stereo not given)		Non-Toxic	
		CCCCCCC1=CC(C)(C)c2c(O)ccc(O)c2C1=O		Toxic	
4.38	> 100	CC1C=CC(CO)c2c(O)c3c(c(O)c21)C(=O)C=CC3(C)C (stereo not given)	22.83	Non-Toxic	
20.6	> 100	CC1(C)C=CC(=O)c2c(O)c3c(c(O)c21)CC=CC3	4.86	Non-Toxic	
		CCCCCCCC1=CC(C)(C)c2c(O)ccc(O)c2C1=O		Toxic	

SMILES	IC50 [1] [µM]	IC50 [2] [µM]	Ratio IC50 [3]	Activity (Platelet [4])	further results
O=C1C=CC2(CCCC2)c2c(O)c3c(c(O)c21)CC=CC3	25.5	> 100	3.92	Non-Toxic	
